For data set [1], the target named is T1, Translocator protein (Homo sapiens, UniProt P30536). Description: Displacement of [3H]-PK11195 from PBR after 1 hr by scintillation counting. On the technique in general: Loss of bound radioactivity is the signal in a displacement assay; it reports binding, not function.
A short description of data set [2]: Drug level in human U87 cells xenografted in BALB/c mouse after 24 hrs […]. Type of data set: ADME, cell-based, U-87MG ATCC. The conditions noted are these: in vivo, in the assay text read “nude mouse” for “BALB/c mouse”. The method in brief:
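Nude mice bearing U87 tumours given the 124I-labelled agent. Tumour and organ uptake taken by biodistribution 24 h after injection. Mean with standard deviation.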
(Xenograft models place foreign cells or tissue in a host animal.)

The subject of data set [3] is MDA-MB-231. Briefly: Cellular uptake in human MDA-MB-231 cells at 0.1 uM by fluorescence spectroscopy. The following applies: mda-mb-231, 0.1 µM. The format is ADME, cell-based. The essentials:
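MDA-MB-231 cells. Uptake measured by fluorescence spectroscopy with excitation at 412 nm and emission scanned from 550 to 750 nm (maximum at 678 nm). Conjugate uptake compared with and without the TSPO ligand PK 11195 analogue.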

Data set [4] relates to MDA-MB-231. Description: Antitumor activity against human MDA-MB-231 cells xenografted in SCID mouse assessed as tumor free mouse at 5 umol/kg measured on day 60. Type of data set: functional.
A further data set deals with Blood. Description: Drug level in […] cells xenografted BALB/c mouse blood after 24 hrs by microPET analysis. The conditions noted are these: in vivo. The format is ADME, cell-based. The essentials: (§1)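 Balb/c mice bearing EMT6 tumours given the 124I-labelled agent. Uptake in organs and tumour taken by biodistribution 24 h after injection, with microPET coronal emission imaging. Mean with standard deviation.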

The test system of a further data set is Muscle tissue. Description: Drug level in […] cells xenografted BALB/c mouse muscle after 24 hrs by microPET analysis. Type of data set: ADME, cell-based. The conditions noted are these: in vivo. The method in brief:
as §1

Another data set has as its system Spleen. Description: Drug level in […] cells xenografted BALB/c mouse spleen after 24 hrs by microPET analysis. The format is ADME, cell-based. The conditions noted are these: in vivo. The essentials:
as §1

The next data set has as its system Kidney. Briefly: Drug level in […] cells xenografted BALB/c mouse kidney after 24 hrs by microPET analysis. The conditions noted are these: in vivo. Type of data set: ADME, cell-based. The essentials:
as §1

The test system of the next data set is Lung. Description: Drug level in […] cells xenografted BALB/c mouse lungs after 24 hrs by microPET analysis. Type of data set: ADME, cell-based. The conditions noted are these: in vivo. The method in brief:
as §1

Another data set has as its system Heart. Description: Drug level in […] cells xenografted BALB/c mouse heart after 24 hrs by microPET analysis. Type of data set: ADME, cell-based. The following applies: in vivo. The method in brief:
as §1

A further data set deals with Liver. Briefly: Drug level in […] cells xenografted BALB/c mouse liver after 24 hrs by microPET analysis. The format is ADME, cell-based. The conditions noted are these: in vivo. The essentials:
as §1

A short description of data set [5]: Drug level in […] cells xenografted BALB/c mouse gut after 24 hrs by microPET analysis. Type of data set: ADME, cell-based. The conditions noted are these: in vivo. The method in brief: as §1
The subject of another data set is Stomach. Description: Drug level in […] cells xenografted BALB/c mouse stomach after 24 hrs by microPET analysis. The following applies: in vivo. Type of data set: ADME, cell-based. The essentials:
as §1

The next data set has as its system Brain. Description: Drug level in […] cells xenografted BALB/c mouse brain after 24 hrs by microPET analysis. Type of data set: ADME, cell-based. The following applies: in vivo. The method in brief:
as §1

For data set [6], the target named is T1, Translocator protein. Briefly: Binding affinity to PBR.
In data set [7] the test system is MDA-MB-231. Briefly: Drug level in human MDA-MB-231 cells xenografted in SCID mouse after 24 hrs by microPET analysis. Type of data set: functional, cell-based. The method in brief:
(§2)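 Scid mice bearing MDA-231 tumours given the 124I-labelled conjugate at 50 μCi (about 40 ng) per mouse. MicroPET coronal emission imaging at 24, 48, 72 and 96 h after injection, plus biodistribution with three mice per group. Mean with standard deviation.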

In data set [8] the test system is MDA-MB-231. Briefly: Drug level in human MDA-MB-231 cells xenografted in SCID mouse after 48 to 96 hrs by microPET analysis. The following applies: tested as the 124I-labelled form. Type of data set: functional, cell-based. The essentials:
as §2

Structures are written as SMILES. Activity calls are given as the source filed them. The rule behind the calls is not given here.

T1 sequence (P30536 whole entry): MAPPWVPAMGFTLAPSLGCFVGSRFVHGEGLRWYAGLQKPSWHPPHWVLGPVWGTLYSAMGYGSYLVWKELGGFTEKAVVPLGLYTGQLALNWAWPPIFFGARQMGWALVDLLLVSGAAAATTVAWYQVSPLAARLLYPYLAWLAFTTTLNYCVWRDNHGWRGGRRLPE

As usually defined, the IC50 is the concentration at which inhibition is half-maximal. On Translocator protein [1], `C=Cc1c(C)c2cc3nc(c4c5[nH]c(cc6nc(cc1[nH]2)C(C)=C6CC)c(C)c5C(=O)C4)[C@@H](CCC(=O)NCCNC(=O)c1cc2ccccc2c(-c2ccccc2I)n1)[C@@H]3C` registered an IC50 of 2200 nM.
For `CCC(C)N(C)C(=O)c1cc2ccccc2c(-c2ccccc2[124I])n1` (stereo unspecified), in data set [2], the Drug uptake entry is “Not Active”.
As to `C=Cc1c(C)c2cc3nc(c4c5[nH]c(cc6nc(cc1[nH]2)C(C)=C6CC)c(C)c5C(=O)C4)[C@@H](CCC(=O)NCCCCCCN)[C@@H]3C`, the IC50 at Translocator protein [1] worked out at 25000 nM. Moreover, in the data set on MDA-MB-231 [3], the Drug uptake entry is “Active”. In the data set with MDA-MB-231 [4], the Activity stood at 0%.
`CCC(C)N(C)C(=O)c1cc2ccccc2c(-c2ccccc2I)n1` (stereo unspecified) showed a 50% inhibitory concentration (IC50) on Translocator protein [1] of 620 nM. Besides, the Drug uptake result in the data set with Blood, with Muscle tissue, in the data set with Spleen, in the data set on Kidney, in the data set with Lung and in the data set with Heart was “Not Active” throughout. In addition, the Drug uptake entry (with Liver; in [5]; in the data set on Stomach; with Brain) was “Not Active” in each case.
Broadly, the Kd is the concentration at which binding is half-saturated. `C=Cc1c(C)c2cc3nc(c4c5[nH]c(cc6nc(cc1[nH]2)C(C)=C6CC)c(C)c5C(=O)C4)[C@@H](CCC(=O)NCCCCCCNC(=O)c1cc2ccccc2c(-c2ccccc2I)n1)[C@@H]3C` showed a 50% inhibitory concentration (IC50) on Translocator protein [1] of 310 nM. The Drug uptake entry in the data set with MDA-MB-231 [3] is recorded as “Active”. The Kd at Translocator protein [6] worked out at 40 nM. Also, the Activity in the data set on MDA-MB-231 [4] stood at 20%. For the same compound, the Drug uptake entry with MDA-MB-231 [7] was “Active”.
Take `CCCCCCOC(C)c1c(C)c2cc3nc(c4c5[nH]c(cc6nc(cc1[nH]2)C(C)=C6CC)c(C)c5C(=O)C4)[C@@H](CCC(=O)NCCCCCCNC(=O)c1cc2ccccc2c(-c2ccccc2I)n1)[C@@H]3C` (stereo partly specified): the Drug uptake entry in the data set with MDA-MB-231 [7] and in the data set with MDA-MB-231 [8] was “Active” throughout.
In turn, `C=Cc1c(C)c2cc3nc(c4c5[nH]c(cc6nc(cc1[nH]2)C(C)=C6CC)c(C)c5C(=O)C4)[C@@H](CCC(=O)N(C)CCN(C)C(=O)c1cc2ccccc2c(-c2ccccc2I)n1)[C@@H]3C` gave an IC50 on Translocator protein [1] of 1000 nM.
On the same count and under the same terms, the value for `C=Cc1c(C)c2cc3nc(c4c5[nH]c(cc6nc(cc1[nH]2)C(C)=C6CC)c(C)c5C(=O)C4)[C@@H](CCC(=O)NCCN)[C@@H]3C` was 5600 nM; that for `C=Cc1c(C)c2cc3nc(c4c5[nH]c(cc6nc(cc1[nH]2)C(C)=C6CC)c(C)c5C(=O)C4)[C@@H](CCC(=O)N(C)CCCCCCN(C)C(=O)c1cc2ccccc2c(-c2ccccc2I)n1)[C@@H]3C` was 210 nM.

The values above are taken from ChEMBL document CHEMBL1671831, “TSPO 18 kDa (PBR) Targeted Photosensitizers for Cancer Imaging (PET) and PDT” (ACS Med Chem Lett, 2011).
